Measurements published in ChEMBL document CHEMBL4480462, “HPLC-Based Activity Profiling for Antiprotozoal Compounds in the Endemic Iranian Medicinal Plant Helichrysum oocephalum” (J Nat Prod, 2019).

What was measured:
[1] = Selectivity index, ratio of IC50 for rat L6 cells to IC50 for axenic amastigotes
Procedure, shortened: (§1)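 The selectivity index is the IC50 in L6 cells divided by the IC50 in the named parasite. Each IC50 comes from 11-step 3-fold dilution series (100 to 0.001 μg/mL) fitted by linear regression and averaged over two independent assays.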

[2] = tested on: Plasmodium falciparum; test: Antiplasmodial activity against Plasmodium falciparum NF54 infected in human erythrocytes assessed as reduction in [3H]-hypoxanthine incorporation pretreated for 48 hrs followed by [3H]-hypoxanthine addition measured after 24 hrs by liquid scintillation counting method; format: functional, organism-based
Procedure, shortened: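 Erythrocytic-stage NF54 parasites were tested over 11 3-fold serial dilutions from 100 to 0.001 μg/mL, with chloroquine as reference. IC50 was derived by linear regression. Runs were single and repeated at least twice, and the value given is the mean of two independent assays.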

[3] = tested on: L6; test: Cytotoxicity against rat L6 cells; format: cell-based
Procedure, shortened: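 Rat skeletal myoblast L6 cells were exposed to 11 3-fold serial drug dilutions covering 100 to 0.001 μg/mL, with podophyllotoxin as reference. IC50 was calculated by linear regression. Runs were single and repeated at least two times, and the figure is the mean of two independent assays.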

[4] = Selectivity index, ratio of IC50 for rat L6 cells to IC50 for Plasmodium falciparum NF54 infected in human erythrocytes; format: toxicity, cell-based; details: read-out: Ratio IC50; procedure, shortened: as §1
[5] = tested on: Leishmania donovani; test: Antileishmanial activity against Leishmania donovani MHOM-ET-67/L82 axenic amastigotes after 70 hrs by resazurin staining based fluorescence assay; format: functional, organism-based; details: MHOM-ET-67/L82, 70 h
Procedure, shortened: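 Axenically grown amastigotes of strain MHOM-ET-67/L82 were exposed to serial drug dilutions of 11 3-fold steps spanning 100 to 0.001 μg/mL, with miltefosine as reference. IC50 was obtained by linear regression. Each assay was run singly and repeated at least twice, and the reported value is the average of two independent assays.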

Row | IC50 [2] | SMILES | Ratio IC50 [1] | IC50 [3] | selectivity ratio [4] | IC50 [5]
1 | 11.3 µM | CC(=O)c1c(O)c(Cc2c(O)c(C)c(C)oc2=O)c(O)c2c1OC(C)(C)C=C2 | 29.7 | 53.1 µM | 4.7 | 1.8 µM
2 | 18 µM | CCC1=C(C)C(=O)C2(Cc3c(O)c(CC=C(C)C)c(O)c(C(=O)C(C)C)c3O2)O1 (configuration not stated) | 7.2 | 43 µM | 2.1 | 6 µM
3 | 1.2 µM | CCc1oc(=O)c(Cc2c(O)c(CC=C(C)CCC=C(C)C)c(O)c(C(=O)C(C)CC)c2O)c(O)c1C (configuration not stated) | 6.4 | 36.3 µM | 15.7 | 5.6 µM
4 | 23.9 µM | CC(=O)c1c(O)c(CC=C(C)CCC=C(C)C)c(O)c2c1OC1(C2)OC(C)=C(C)C1=O (configuration not stated) | 15.6 | 43.4 µM | 2.2 | 2.8 µM
5 | 7.2 µM | CC(C)=CCCC(C)=CCc1c(O)c2c(c(C(=O)C(C)C)c1O)OC1(C2)OC(C)=C(C)C1=O (configuration not stated) | 8.5 | 18.8 µM | 5.5 | 2.2 µM
6 | 2.5 µM | CCc1oc(=O)c(Cc2c(O)c(CC=C(C)C)c(O)c(C(=O)C(C)CC)c2O)c(O)c1C (configuration not stated) | 2.25 | 37.8 µM | 5.36 | 16.8 µM
7 | 31.7 µM | CCC(=O)c1c(O)c(CC=C(C)C)c(O)c2c1OC1(C2)OC(C)=C(C)C1=O (configuration not stated) | 6.2 | 44.1 µM | 0.8 | 7.1 µM
8 | 22.7 µM | CC(C)=CCc1c(O)c2c(c(C(=O)C(C)C)c1O)OC1(C2)OC(C)=C(C)C1=O (configuration not stated) | 10.5 | 20.1 µM | 1.9 | 1.9 µM
9 | 8.6 µM | CCc1oc(=O)c(Cc2c(O)c(Cc3c(O)c(C)c(CC)oc3=O)c(O)c(C(=O)C(C)C)c2O)c(O)c1C | 22.9 | 57.6 µM | 4.4 | 2.5 µM
10 | 5.5 µM | CCC(C)C(=O)c1c(O)c(CC=C(C)C)c(O)c(Cc2c(O)c(C)c(C)oc2=O)c1O (configuration not stated) | 11.5 | 55.5 µM | 7.9 | 4.8 µM
11 | 18.1 µM | CCc1oc(=O)c(Cc2c(O)c(C)c(C)oc2=O)c(O)c1C | 2.8 | 43.9 µM | 3.4 | 15.5 µM
12 | 2.6 µM | CCC(C)C(=O)c1c(O)c(CC=C(C)CCC=C(C)C)c(O)c(Cc2c(O)c(C)c(C)oc2=O)c1O (configuration not stated) | 11.1 | 48.3 µM | 7.7 | 4.4 µM
13 | 7.12 µM | CCc1oc(=O)c(Cc2c(O)c(C(=O)C(C)C)c(O)c3c2O[C@@]2(C)CC[C@@H]4[C@H]2[C@H]3C4(C)C)c(O)c1C | 6 | 12 µM | 1.7 | 2 µM
14 | 22.3 µM | Cc1oc(=O)c(Cc2c(O)c(C)c(C)oc2=O)c(O)c1C | 1.7 | 26.5 µM | 2.5 | 15.7 µM
15 | 7.6 µM | CCC(C)C(=O)c1c(O)c(CC=C(C)C)c(O)c2c1OC1(C2)OC(C)=C(C)C1=O (configuration not stated) | 7.6 | 13.2 µM | 4.8 | 1.7 µM
16 | 8 µM | CC(C)=CCc1c(O)c(Cc2c(O)c(C)c(C)oc2=O)c(O)c(C(=O)C(C)C)c1O | 10.4 | 61.1 µM | 5.5 | 5.8 µM
17 | 3.8 µM | CCc1oc(=O)c(Cc2c(O)c(CC=C(C)CCC=C(C)C)c(O)c(C(=O)C(C)C)c2O)c(O)c1C | 15 | 39.7 µM | 11.3 | 2.7 µM
18 | 23.1 µM | CCC1=C(C)C(=O)C2(Cc3c(O)c(CC=C(C)C)c(O)c(C(C)=O)c3O2)O1 (configuration not stated) | 9.5 | 55.1 µM | 2.3 | 5.8 µM
19 | 14.6 µM | CC(=O)c1c(O)c(CC=C(C)C)c(O)c2c1OC1(C2)OC(C)=C(C)C1=O (configuration not stated) | 11.1 | 56.3 µM | 3.9 | 5.1 µM
20 | 7.4 µM | CCc1oc(=O)c(Cc2c(O)c(CC=C(C)C)c(O)c(C(=O)C(C)C)c2O)c(O)c1C | 3.8 | 52.2 µM | 7.6 | 13.7 µM
21 | 5.7 µM | CC(C)=CCCC(C)=CCc1c(O)c(Cc2c(O)c(C)c(C)oc2=O)c(O)c(C(=O)C(C)C)c1O | 12.3 | 38.4 µM | 9.6 | 3.1 µM
22 | 9.3 µM | CCc1oc(=O)c(Cc2c(O)c3c(c(C(=O)C(C)C)c2O)OC(C)(CCC=C(C)C)C=C3)c(O)c1C (racemic) | 11.2 | 21.4 µM | 2.3 | 1.9 µM
23 | 8.9 µM | CCc1oc(=O)c(Cc2c(O)c(C)c(CC)oc2=O)c(O)c1C [HELIPYRONE] | 3.6 | 54.3 µM | 5.4 | 14.9 µM
24 |  | CCCCCCCCCCCCCCCCOP(=O)([O-])OCC[N+](C)(C)C [MILTEFOSINE] |  |  |  | 0.285 µM
25 |  | COc1cc([C@@H]2c3cc4c(cc3[C@H](O)[C@H]3COC(=O)[C@H]23)OCO4)cc(OC)c1OC [PODOFILOX] |  | 0.005 µM |  | 
